Values after ≈ are worked out from the molar mass of the structure shown. Active and inactive are the calls of the source. The calls are words filed in the database; no cut-off is given here.
Experiments:
[1] = Ratio of unbound AUClast in C57BL6J mouse brain to plasma at 1 mg/kg, sc measured up to 24 hrs post dose by HPLC-MS/MS analysis; conditions: brain and plasma
[2] = target: T1, Fatty-acid amide hydrolase 1 (Homo sapiens, UniProt O00519); test: Inhibition of recombinant human FAAH using fluorogenic arachidonoyl-AMC as substrate preincubated for 30 mins followed by substrate addition measured after 60 mins by fluorescence based assay
T1 sequence (O00519 whole entry): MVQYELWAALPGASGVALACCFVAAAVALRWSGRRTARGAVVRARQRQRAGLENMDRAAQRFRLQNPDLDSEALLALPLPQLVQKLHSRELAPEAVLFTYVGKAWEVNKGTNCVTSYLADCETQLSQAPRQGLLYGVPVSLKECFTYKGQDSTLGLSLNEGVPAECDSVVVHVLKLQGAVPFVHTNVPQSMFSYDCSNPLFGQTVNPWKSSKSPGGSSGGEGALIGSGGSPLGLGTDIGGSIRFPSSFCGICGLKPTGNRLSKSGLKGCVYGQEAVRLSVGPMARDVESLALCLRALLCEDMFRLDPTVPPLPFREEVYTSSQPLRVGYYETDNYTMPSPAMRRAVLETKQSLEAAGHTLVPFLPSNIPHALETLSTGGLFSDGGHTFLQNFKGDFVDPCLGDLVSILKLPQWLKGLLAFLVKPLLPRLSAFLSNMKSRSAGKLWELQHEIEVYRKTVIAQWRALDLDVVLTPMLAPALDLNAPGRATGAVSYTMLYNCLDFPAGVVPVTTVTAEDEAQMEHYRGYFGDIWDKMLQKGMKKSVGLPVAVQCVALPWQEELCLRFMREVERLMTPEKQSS
In short: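 Human recombinant FAAH (0.0125 U final) in 50 mM Tris pH 9.0, 1 mM EDTA, preincubated 30 min at room temperature with compound (30 μM to 0.3 nM final); arachidonoyl-AMC 5 μM added, 60 min reaction, read Ex/Em 355/460. Inhibition vs no-compound and full-inhibition controls; four-parameter fit; geometric mean of ≥3 experiments.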

[3] = Kinetic solubility of the compound at pH 7.4; type: physicochemical; conditions: buffer, read-out: Kinetic_solubility
[4] = target: T2, CES1 (liver carboxylesterase 1) (Homo sapiens, UniProt P23141); test: Inhibition of human CES1 at 10 uM
T2 sequence (P23141 whole entry): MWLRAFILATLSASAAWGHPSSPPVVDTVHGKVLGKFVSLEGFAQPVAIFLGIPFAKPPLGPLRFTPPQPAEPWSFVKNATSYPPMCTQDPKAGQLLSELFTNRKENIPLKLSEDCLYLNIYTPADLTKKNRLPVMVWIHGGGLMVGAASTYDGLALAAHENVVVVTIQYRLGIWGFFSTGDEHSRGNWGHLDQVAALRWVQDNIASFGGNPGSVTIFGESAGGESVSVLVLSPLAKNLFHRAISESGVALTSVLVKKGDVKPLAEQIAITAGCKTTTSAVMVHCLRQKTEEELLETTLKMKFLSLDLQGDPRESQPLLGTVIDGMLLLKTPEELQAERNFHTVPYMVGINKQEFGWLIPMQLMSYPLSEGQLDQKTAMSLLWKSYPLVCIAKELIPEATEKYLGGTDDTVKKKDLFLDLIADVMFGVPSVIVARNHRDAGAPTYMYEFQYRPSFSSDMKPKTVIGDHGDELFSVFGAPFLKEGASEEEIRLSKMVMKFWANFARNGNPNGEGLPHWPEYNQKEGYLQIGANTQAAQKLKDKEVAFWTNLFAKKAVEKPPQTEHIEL
In short: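 Panel of 42 human serine hydrolases, each exposed to inhibitor at 10 µM; activity expressed as percent inhibition.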

Cannabinoid receptor 1 [5] = target: T3, Cannabinoid receptor 1 (Homo sapiens, UniProt P21554); test: Agonist activity at human CB1 receptor expressed in CHOK1 cells assessed as […] after 20 mins by HTRF assay; type: functional, cell-based
[6] = Apprent permeability in RRCK cells; type: ADME, cell-based, Canis lupus familiaris, MDCKII-LE; conditions: dog, MDCK
[7] = Intrinsic clearance in human hepatocytes; type: ADME, cell-based, Hepatocyte; conditions: read-out: CLH
In short: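 Substrate depletion in cryopreserved human hepatocytes; scaled intrinsic clearance in mL/min/kg.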

[8] = Volume of distribution in Wistar Hannover rat at 1 mg/kg, iv administered as bolus dose via jugular vein cannula measured up to 24 hrs post dose by HPLC-MS/MS analysis; type: ADME, organism-based; conditions: in vivo
In short: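 Rats (n = 2) given 1 mg/kg IV bolus via jugular vein cannula, solution in 3% DMA/10% Solutol HS15/10% Miglyol/77% of 20% SBECD in water, 1 mL/kg. Carotid cannula blood pre-dose and 0.083–24 h; plasma by HPLC-MS/MS; non-compartmental analysis.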

[9] = Half life in Beagle dog at 1 mg/kg, iv administered via cephalic vein measured up to 24 hrs post dose by HPLC-MS/MS analysis; type: ADME, organism-based, Canis lupus familiaris; conditions: in vivo
[10] = Unbound fraction in C57BL6J mouse plasma at 1 mg/kg, sc measured up to 24 hrs post dose by HPLC-MS/MS analysis; type: ADME, organism-based
[11] = Unbound fraction in C57BL6J mouse brain at 1 mg/kg, sc measured up to 24 hrs post dose by HPLC-MS/MS analysis; type: ADME, organism-based
CYP2C9 = CYP2C9 (Homo sapiens, UniProt P11712); test: Inhibition of CYP2C9 (unknown origin) at 3 uM; type: ADME
In short: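 Competitive inhibition screen of CYP3A4, 2D6, 2C9, 2C8 and 1A2 using isoform-relevant probe substrates, compound at 3 μM.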

Mus musculus [12] = test: Anti-inflammatory activity in C57BL6J mouse assessed as reduction in LPS-induced PGE2 levels in brain at 1 mg/kg, sc administered 30 mins after LPS challenge measured at 4 hrs post LPS challenge by LC-MS/MS analysis; type: functional, organism-based
In short: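 Mice given LPS 20 mg/kg IP or saline, then 1 mg/kg SC compound or vehicle 30 min later; brains collected 4 h post-LPS, homogenized in pH 2.0 PMSF/NH4OAc buffer, spiked with d4-PGE2 internal standard, acetonitrile-extracted, and PGE2 quantified by LC-MS/MS.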

Mus musculus [13] = test: Anti-inflammatory activity in C57BL6J mouse assessed as reduction in LPS-induced IL-1beta levels in brain at 1 mg/kg, sc administered 30 mins after LPS challenge measured at 4 hrs post LPS challenge; type: functional, organism-based
Mus musculus [14] = test: Anti-inflammatory activity in C57BL6J mouse assessed as reduction in LPS-induced TNFalpha levels in brain at 1 mg/kg, sc administered 30 mins after LPS challenge measured at 4 hrs post LPS challenge; type: functional, organism-based
In short: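 LPS 20 mg/kg IP or saline, then 1 mg/kg SC compound or vehicle at 30 min; hemi-brains taken at 4 h, homogenized in PBS with protease inhibitors, spun 100,000 rcf 45 min at 4°C; IL-1β and TNFα measured by Meso Scale electrochemiluminescence panel, with protein measured by BCA.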

Cannabinoid receptor 1 [15] = target: T3, Cannabinoid receptor 1; test: Displacement of [3H]CP55940 from human CB1 receptor expressed in CHOK1 cell membranes at 10 uM after 120 mins by scintillation counting method
Mus musculus [16] = species on record: Mus musculus; conditions: C57BL6J, 1 mg/kg
Mus musculus [17] = species on record: Mus musculus; conditions: C57BL6J, 1 mg/kg; remark: listed apart in the source

T3 sequence (P21554 whole entry): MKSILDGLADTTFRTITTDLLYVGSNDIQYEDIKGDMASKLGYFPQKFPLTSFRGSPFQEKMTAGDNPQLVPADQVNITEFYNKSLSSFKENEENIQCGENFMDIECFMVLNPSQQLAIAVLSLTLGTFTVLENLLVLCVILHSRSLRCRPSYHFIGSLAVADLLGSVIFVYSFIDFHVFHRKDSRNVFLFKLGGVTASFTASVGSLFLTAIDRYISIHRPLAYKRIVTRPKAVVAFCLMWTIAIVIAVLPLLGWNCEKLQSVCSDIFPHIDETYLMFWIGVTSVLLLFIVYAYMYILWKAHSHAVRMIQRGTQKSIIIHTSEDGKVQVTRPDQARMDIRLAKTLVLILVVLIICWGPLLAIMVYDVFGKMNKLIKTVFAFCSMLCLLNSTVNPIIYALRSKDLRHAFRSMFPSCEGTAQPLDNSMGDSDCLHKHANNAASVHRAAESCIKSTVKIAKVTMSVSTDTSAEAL
Sequence of CYP2C9 (P11712 whole entry, canonical isoform): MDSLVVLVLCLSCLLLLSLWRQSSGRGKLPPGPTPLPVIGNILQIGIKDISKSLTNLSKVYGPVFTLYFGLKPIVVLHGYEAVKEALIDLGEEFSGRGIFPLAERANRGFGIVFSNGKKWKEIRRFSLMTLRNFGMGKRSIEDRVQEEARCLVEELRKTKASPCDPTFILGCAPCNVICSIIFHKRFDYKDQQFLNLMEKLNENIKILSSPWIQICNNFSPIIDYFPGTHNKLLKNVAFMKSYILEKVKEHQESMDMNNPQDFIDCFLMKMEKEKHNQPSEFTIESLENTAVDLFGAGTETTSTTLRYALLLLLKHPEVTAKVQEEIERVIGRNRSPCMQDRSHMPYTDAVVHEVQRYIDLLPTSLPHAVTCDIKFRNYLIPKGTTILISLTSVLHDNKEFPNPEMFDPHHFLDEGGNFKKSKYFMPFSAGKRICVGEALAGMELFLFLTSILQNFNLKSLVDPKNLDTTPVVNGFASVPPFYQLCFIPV

Kp uu at 24 h [1]: 1.4 | IC50 [2]: 3100 nM | solubility kinetic [3]: 115 µM (≈ 45.9 µg/mL) | inhibition at 10 µM [4]: 80% | EC50 (Cannabinoid receptor 1 [5]): 1500 nM | Papp [6]: 21 ×10⁻⁶ cm/s | CLint scaled [7]: 52 mL/min/kg | Vd [8]: 3.1 L/kg | half-life [9]: 1.7 h | fraction unbound at 24 h [10]: 0.0135 | fraction unbound at 24 h [11]: 0.00775 | inhibition at 3 µM (CYP2C9): < 10% | inhibition (Cannabinoid receptor 1 [15]): inactive
SMILES: O=C(O[C@H](CO)C(F)(F)F)N1C[C@@H]2[C@H](C1)[C@H]2c1ccn(-c2ccc(F)cc2)n1
Activity (Mus musculus [12]): Active | Activity (Mus musculus [13]): Active | Activity (Mus musculus [14]): Active | inhibition (Mus musculus [16]): Active | inhibition (Mus musculus [17]): Active

From ChEMBL document CHEMBL4033794, “Discovery of Trifluoromethyl Glycol Carbamates as Potent and Selective Covalent Monoacylglycerol Lipase (MAGL) Inhibitors for Treatment of Neuroinflammation” (J Med Chem, 2018)
